Published values pooled from the literature.
Lines come from different studies, so protocols differ.
Target: Ephrin type-A receptor 1 (EPHA1, Homo sapiens, UniProt P21709)
One construct used (P21709 26-976): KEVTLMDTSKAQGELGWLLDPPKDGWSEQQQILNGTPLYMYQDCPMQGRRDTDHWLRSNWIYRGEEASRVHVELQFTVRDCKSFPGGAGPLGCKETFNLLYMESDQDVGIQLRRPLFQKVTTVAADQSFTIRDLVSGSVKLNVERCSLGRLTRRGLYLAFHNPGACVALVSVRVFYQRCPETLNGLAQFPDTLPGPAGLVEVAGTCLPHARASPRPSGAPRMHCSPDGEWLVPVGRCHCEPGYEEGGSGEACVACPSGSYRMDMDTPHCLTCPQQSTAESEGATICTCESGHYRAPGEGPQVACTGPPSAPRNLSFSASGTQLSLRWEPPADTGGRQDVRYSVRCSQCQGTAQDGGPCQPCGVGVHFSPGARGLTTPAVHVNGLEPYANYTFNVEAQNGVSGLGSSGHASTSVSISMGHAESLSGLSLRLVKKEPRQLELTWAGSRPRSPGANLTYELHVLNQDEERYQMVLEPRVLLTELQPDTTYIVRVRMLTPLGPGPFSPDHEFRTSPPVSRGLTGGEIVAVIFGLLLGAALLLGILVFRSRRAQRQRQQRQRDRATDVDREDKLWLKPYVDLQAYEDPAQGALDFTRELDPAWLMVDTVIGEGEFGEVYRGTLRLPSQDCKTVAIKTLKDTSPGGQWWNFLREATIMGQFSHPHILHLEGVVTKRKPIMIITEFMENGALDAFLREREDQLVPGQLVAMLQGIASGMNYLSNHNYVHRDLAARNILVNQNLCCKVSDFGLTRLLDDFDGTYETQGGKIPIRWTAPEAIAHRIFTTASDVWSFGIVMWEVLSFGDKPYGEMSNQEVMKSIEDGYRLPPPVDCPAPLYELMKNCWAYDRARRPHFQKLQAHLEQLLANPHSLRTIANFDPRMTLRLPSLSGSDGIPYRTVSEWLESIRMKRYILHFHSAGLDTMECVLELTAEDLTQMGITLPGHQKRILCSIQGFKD

Compound	assay	setting	quantity	result
CC(C)S(=O)(=O)c1ccc2nccc(Nc3ccc4sc(C5CCCC5)nc4c3)c2c1	enzyme activity, inhibitor	1 µM	activity vs control	100%
CCCCC(=O)Nc1ccc(-c2ccc3ncn(CCC)c(=O)c3c2)cn1	binding, competition with immobilised ligand	0.5 µM	remaining binding	80%
COc1ccc2oc(-c3ccc4nc(N)oc4c3)c/c(=N\c3ccccc3NC(=O)CCN)c2c1	binding	1 µM	remaining binding	101%
CC#CC(=O)N1CCC[C@H]1c1nc(-c2ccc(C(=O)Nc3ccccn3)cc2)c2c(N)nccn12	enzyme activity, inhibitor	1 µM	inhibition	25%
CN1CCN(C(=O)c2ccc(NC(=O)Nc3ccc(N(C)c4ccnc(Nc5ccc(CS(C)(=O)=O)cc5)n4)cc3)cc2)CC1	binding, competition with immobilised ligand	1 µM	remaining binding	56%
C=CC(=O)N1CCC([C@@H]2CCNc3c(C(N)=O)c(-c4ccc(Oc5ccccc5)cc4)nn32)CC1	cell-free assay	1 µM	inhibition	25%
Cc1ccc(NC(=O)c2ccnc(C(F)(F)F)c2)cc1-c1cc(OCCO)nc(N2CCOCC2)c1	binding, competition with immobilised ligand	1 µM	remaining binding	83%
C1=C/COCc2cc(ccc2OCCN2CCCC2)Nc2nccc(n2)-c2cccc(c2)COC/1	binding	0.1 µM	remaining binding	93%
